Screening data as filed in PubChem BioAssay.
SR-BI DiI-HDL act: SR-BI HDL lipid transfer activation. CHO ldlA[mSR-BI] cells, DiI-HDL uptake fluorescence, 3 h; 100 = double the neutral-control signal. activation, % at 12.5 µM. 320,000 compounds, 0.096% hits;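 active = mean replicate activation of at least 60% and every replicate at or above 60%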;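 note: 0% = median plate neutral-control signal and 100% = twice that signal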
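system = CHO ldlA[mSR-BI] cells, LDL receptor-null, SR-BI overexpressing | medium = Ham's F12 with 0.5% BSA, HEPES 25 mM, pH 7.4 | probe or stimulus = DiI-HDL 10 µg/mL | compound dosing = single-point compound dose | incubation = compound exposure 3 h, 37 °C | technique = DiI fluorescence, bottom read | read-out = cell-associated DiI fluorescence as measure of HDL uptake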
NTR1 ag: activates human neurotensin receptor 1; 330,000 compounds, 0.17% hits; activation, % at 20 µM; P30989; AID 493036; NTR1-U2OS beta-arrestin-GFP spot imaging, agonist mode;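 active = activation at or above 40% of the spot to cytoplasm intensity ratio, with at least 20 cells analyzed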;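 note: 0% = DMSO without peptide and 100% = 100 nM NTR1 peptide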
V-ATPase pHluor: regulators of yeast V-ATPase proton transport. S. cerevisiae, pHLuorin cytosolic pH fluorescence. response, % at 10 µM. 350,000 compounds, 0.37% hits. AID 504577; in the data active = response mostly above about 7.3%, no sharp cut-off; inactive = mostly below about 5.4%; note: actives read high
Vif imaging: inhibitors of HIV Vif; inhibition, % at 7.49 µM; 340,000 compounds, 0.35% hits; AID 602346; HEK293T cells, Vif self-association by quenched fluorescence, imaging, 24 h; in the data active = inhibition above about 50%, passing the limit was not always enough
CaV13 FRET inh: Disruptors of the CACNA1D IQ motif to Ca2+-dependent inactivation inhibitor domain association, primary screening, Förster resonance energy transfer in intact living … | inhibition, % at 12.3 µM | 340,000 compounds, 0.098% hits | AID 743397 | HEK cells, CFP/YFP FRET ICDI-IQ, plate reader, 10 min; percent FRET-ratio fall versus neutral wells;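 active = mean replicate inhibition of at least 30% and at least 1% of replicates passing that level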;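 note: 0% = median of the neutral control wells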
SR-BI DiI inh: inhibitors of mouse SR-BI mediated HDL lipid uptake; AID 488896; ldlA[mSR-BI] CHO cells, DiI-HDL uptake fluorescence, 3 h; inhibition, % at 12.5 µM; 320,000 compounds, 0.96% hits; Q61009;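 active = mean replicate inhibition of at least 70% and a set share of replicates each scoring 70 or more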;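 note: 0% = median of neutral control wells and 100% = median of positive control wells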
Target sequence (Q61009 whole entry, looked up): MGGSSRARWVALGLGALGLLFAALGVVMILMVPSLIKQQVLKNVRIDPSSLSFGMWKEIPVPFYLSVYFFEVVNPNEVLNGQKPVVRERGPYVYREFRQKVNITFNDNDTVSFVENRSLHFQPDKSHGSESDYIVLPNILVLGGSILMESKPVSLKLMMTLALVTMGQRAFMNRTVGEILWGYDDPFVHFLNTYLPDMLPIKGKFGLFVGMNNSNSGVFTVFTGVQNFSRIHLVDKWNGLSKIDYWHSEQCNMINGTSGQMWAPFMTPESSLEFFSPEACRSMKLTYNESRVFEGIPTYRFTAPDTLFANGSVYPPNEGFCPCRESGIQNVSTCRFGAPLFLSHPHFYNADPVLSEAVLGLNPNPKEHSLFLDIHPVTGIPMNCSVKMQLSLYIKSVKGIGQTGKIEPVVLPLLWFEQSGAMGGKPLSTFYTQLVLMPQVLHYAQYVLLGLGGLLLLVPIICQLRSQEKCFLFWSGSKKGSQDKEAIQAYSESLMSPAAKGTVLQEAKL
VATPase regulator: modulates yeast V-ATPase proton transport; AID 602197; response, % at 10 µM; S. cerevisiae pHLuorin cytosolic pH; shares compounds with V-ATPase pHluor; 980 compounds, 2% hits; in the data active = response above about 24%;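 note: plate controls were vehicle wells for no effect and positive control wells for full effect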
Active calls of the source: *; nt = not tested or not shown. Rows were chosen to be rich in hits. Some 1.7% of all compounds tested hit in one or more screens of this group.

SMILES	SR-BI DiI-HDL act	NTR1 ag	V-ATPase pHluor	Vif imaging	CaV13 FRET inh	SR-BI DiI inh	VATPase regulator
COc1ccc(-c2ccc(CN3C(C)C(=O)N(Cc4cn(CCC5OCCCO5)nn4)CCS3(=O)=O)cc2)cc1 (stereo not given)	nt	nt	2	-5	-10	nt	nt
O=C(/C=C/c1cccc(Cl)c1)NCc1ccccc1	12	0	-4	15	-2	-12	nt
COc1cc([N+](=O)[O-])c(C)cc1NC(=O)c1ccc(OC)c(OC)c1	nt	nt	1	-6	-5	nt	nt
C[C@]12CCC(=O)C=C1CC[C@@H]1[C@@H]2[C@@H](O)C[C@@]2(C)[C@H]1CC[C@]2(O)C(=O)CO	-2	0	2	-1	-5	2	nt
Cc1ccc(Nc2nnc(SC3CCOC3=O)s2)cc1 (stereo not given)	6	4	-2	1	-5	-6	nt
S=c1[nH]cnc2sc(Nc3ccccc3)nc12	-15	nt	-1	1	-18	15	nt
CCCCn1nnnc1C(c1ccccc1)N1CCN(c2ccc(OC)cc2)CC1 (stereo not given)	nt	nt	nt	nt	-5	nt	nt
CC(C)(C)[C@H]1CCC(=O)N([C@H](CSc2ccc(Br)cc2)Cc2ccccc2)CC1	17	11	0	-7	-9	-17	nt
CCNC(=O)C1CCCN(C(=O)c2ccc(C(F)(F)F)cc2)CC1 (stereo not given)	nt	nt	nt	-19	-10	nt	nt
O=C(CCCN1Cc2ccccc2C1)c1ccc(F)cc1	24	0	3	16	-8	-24	-8
CCOC(=O)C1CCN(C(=O)COC(=O)/C=C/c2ccccc2)CC1	-6	-1	9.4*	-2	-3	6	-5
CC(Sc1nc(-c2ccccc2)cc(C(F)(F)F)n1)C(=O)Nc1sc2c(c1C#N)CCC2 (stereo not given)	-27	2	1	6	-8	27	nt
COc1ccc(CNC(=O)CN(C(=O)c2csnn2)c2ccccc2F)cc1	7	-1	-2	-2	-7	-7	nt
CCOC(=O)N=Nc1c(O)n(CC(=O)OC)c2ccccc12	17	0	5	3	-6	-17	2
COC(=O)c1ccc(NC(=O)c2snnc2-c2ccccc2)cc1	13	2	8.2*	0	-5	-13	2
CCCN(C(=O)COc1ccc(C(C)=O)cc1OC)C1CCS(=O)(=O)C1 (stereo not given)	17	-3	10*	-1	-2	-17	-5
Cc1ccc(NC2OC(C(O)CO)C(O)C2O)cc1[N+](=O)[O-] (stereo not given)	40	-1	36*	21	-5	-40	-4
CO/N=C(\C(=O)O)c1csc(NN=C(C)C)n1	0	1	-1	0	-7	0	nt
CCOC(=O)Cn1c(C(C)=O)nc2ccccc21	nt	5	2	15	-2	nt	-3
CCOC(=O)Cn1c(C)nc2ccccc21	25	-1	3	11	0	-25	-7
Cc1ccc(-n2nc3c(c2NC(=O)C(C)(C)C)CS(=O)(=O)C3)cc1	26	0	0	0	nt	-26	nt
C/C(=N\NC(=O)c1nnn(-c2nonc2N)c1CSc1ccc(C)cc1)c1cccs1	nt	nt	0	nt	-4	nt	nt
Cc1ccc(S(=O)(=O)Nc2ccc(O)c3ccccc23)c(C)c1	22	nt	-2	-4	-4	-22	nt
CN(C)S(=O)(=O)c1ccc(Cl)c(NC(=O)COC(=O)/C=C/c2ccco2)c1	-6	2	-3	0	-2	6	nt
CCCCN(Cc1ccco1)C(=O)Cn1ncc2c(=O)oc3ccc(C)cc3c21	-18	1	2	20	-9	18	nt
O=C(NCc1ccccc1)[C@H]1CCCN1C(=O)[C@H]1CCCN1C(=O)c1ccc(F)c(F)c1	nt	nt	nt	nt	-7	nt	nt
COc1ccc(S(=O)(=O)N2CCOC2CNC(=O)C(=O)NCCCn2ccnc2)cc1OC (stereo not given)	9	-2	3	-1	-6	-9	nt
COc1ccc(CN(CCN)C2CC(C)N(C)CC2C)cc1 (stereo not given)	20	0	-2	2	-6	-20	nt
O=C(NN=C1CCCCCCC1)c1ccc(F)cc1	4	0	1	0	-1	-4	-4
